“And” between values parts separate entries of the source, which are not always exact repeats. Identical values can stand only once.
Legend:
[1] = tested on: E. faecium ATCC 700221; test: Broth microdilution MIC/MBC, E. faecium; assay type: cell-based, Enterococcus faecium; settings: for MIC E. faecium ATCC 700221: value before the parentheses, two values = two repeats; for MBC E. faecium ATCC 700221: value in parentheses
In short: (§1)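 CLSI broth microdilution in cation-adjusted Mueller–Hinton broth. Log-phase cultures were diluted to 7.5 × 10^5 CFU/mL, then mixed 1:1 with 2-fold serial dilutions of gold complexes from DMSO or water stocks, in triplicate, and held 37 °C, 18 h, static. MIC: lowest concentration giving >90% inhibition by OD600 against medium-only and bacteria-only wells. […] E. coli ATCC 25922 quality control was checked each run with ciprofloxacin and […].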

[2] = tested on: A. baumannii NCTC 13420; test: Broth microdilution MIC/MBC, A. baumannii; assay type: cell-based, Acinetobacter baumannii; settings: for MIC A. baumannii NCTC 13420: value before the parentheses, two values = two repeats; for MBC A. baumannii NCTC 13420: value in parentheses
[3] = tested on: P. aeruginosa NCTC 13437; test: Broth microdilution MIC/MBC, P. aeruginosa; assay type: cell-based, Pseudomonas aeruginosa; settings: for MIC P. aeruginosa NCTC 13437: value before the parentheses, two values = two repeats; for MBC P. aeruginosa NCTC 13437: value in parentheses
In short: as §1

[4] = tested on: S. aureus JE2 (USA300); test: Broth microdilution MIC/MBC, S. aureus; assay type: cell-based, Staphylococcus aureus; settings: for MIC S. aureus JE2 (USA300): value before the parentheses, two values = two repeats; for MBC S. aureus JE2 (USA300): value in parentheses
In short: as §1

[5] = tested on: K. pneumoniae ATCC 700603; test: Broth microdilution MIC/MBC, K. pneumoniae; assay type: cell-based, Klebsiella pneumoniae; settings: for MIC K. pneumoniae ATCC 700603: value before the parentheses, two values = two repeats; for MBC K. pneumoniae ATCC 700603: value in parentheses
In short: as §1

[6] = tested on: E. cloacae NCTC 13405; test: Broth microdilution MIC/MBC, E. cloacae; assay type: cell-based, Enterobacter cloacae; settings: for MIC E. cloacae NCTC 13405: value before the parentheses, two values = two repeats; for MBC E. cloacae NCTC 13405: value in parentheses
In short: as §1

[7] = tested on: E. coli ATCC 25922; test: Broth microdilution MIC/MBC, E. coli; assay type: cell-based, Escherichia coli; settings: for MIC E. coli ATCC 25922: value before the parentheses, two values = two repeats; for MBC E. coli ATCC 25922: value in parentheses
In short: as §1

[8] = Log P determination; settings: n-octanol/water, Au by FAAS

SMILES	MIC E. faecium ATCC 700221 [1]	MBC E. faecium ATCC 700221 [1]	MIC A. baumannii NCTC 13420 [2]	MBC A. baumannii NCTC 13420 [2]	MIC P. aeruginosa NCTC 13437 [3]	MBC P. aeruginosa NCTC 13437 [3]	MIC S. aureus JE2 (USA300) [4]	MBC S. aureus JE2 (USA300) [4]	MIC K. pneumoniae ATCC 700603 [5]	MBC K. pneumoniae ATCC 700603 [5]	MIC E. cloacae NCTC 13405 [6]	MBC E. cloacae NCTC 13405 [6]	fold enhancement of activity over auranofin, E. cloacae ([6]; vs auranofin)	MIC E. coli ATCC 25922 [7]	MBC E. coli ATCC 25922 [7]	log P [8]	fold enhancement of activity over auranofin, S. aureus ([4]; vs auranofin)	fold enhancement of activity over auranofin, E. coli ([7]; vs auranofin)	fold enhancement of activity over auranofin, E. faecium ([1]; vs auranofin)	MIC S. aureus [4]
CC[PH](CC)(CC)[Au][S]C1OC(CO)C(O)C(O)C1O [Compound 10, (1-Thio-β-D-galatopyranosato)(triethylphosphine) Gold(I)]	0.1 µM and 0.2 µM	0.5 µM	31 µM	31 µM	251 µM	251 µM	0.02 µM	0.1 µM	251 µM	251 µM	63 µM	63 µM	3	16 µM	16 µM	−0.73				
CC[PH](CC)(CC)[Au][S]C1OC(CO)C(O)C(O)C1O [Compound 11, (1-Thio-D-mannopyranosato)(triethylphosphine) Gold(I)]	0.1 µM and 0.06 µM	0.5 µM	31 µM	63 µM	502 µM	502 µM		0.1 µM	502 µM	502 µM	125 µM	251 µM		16 µM	16 µM	−0.59				
CC[P+](CC)(CC)[Au-][S][C@@H]1OC(CO)[C@@H](O)[C@H](O)C1NC(C)=O (stereo partly drawn) [Compound 12, (2-Acetamido-2-deoxy-1-thio-β-D-glucopyranosato)-(triethylphosphine) Gold(I)]	0.05 µM and 0.1 µM	0.5 µM	15 µM and 29 µM	116 µM	464 µM	464 µM	0.02 µM	0.05 µM	464 µM	464 µM	116 µM	232 µM		7 µM and 4 µM	7 µM	−0.89	2–3	2–3		
CC[PH](CC)(CC)[Au][O]C1OC(CO)C(OC2OC(CO)C(O)C(O)C2O)C(O)C1O [Compound 13, [β-D-Galactopyranosyl-(1→4)-β-D-glucopyranosato]-(triethylphosphine) Gold(I)]	0.09 µM	0.4 µM	24 µM and 48 µM	190 µM	381 µM	381 µM		0.09 µM	381 µM	381 µM	190 µM	190 µM		24 µM	24 µM					
CC[PH](CC)(CC)[Au][S]C1OC(CO)C(OC2OC(CO)C(O)C(O)C2O)C(O)C1O (stereo not shown) [Compound 14]		0.4 µM	24 µM	24 µM	381 µM	381 µM		0.09 µM	>381 µM		190 µM	190 µM		12 µM	12 µM	−1.69				
CC[PH](CC)(CC)[Au][S]c1ccccc1 [Compound 15, (Benzenethiolato)(triethylphosphine) Gold(I)]	0.6 µM	1 µM		> 603 µM	302 µM	302 µM	0.02 µM	0.6 µM	>603 µM		75 µM	603 µM		151 µM	151 µM	2.20				
CC[PH](CC)(CC)[Au][S]c1ccccc1N [Compound 16, (2-Aminobenzenethiolato)(triethylphosphine) Gold(I)]	0.02 µM	0.1 µM	18 µM and 36 µM	18 µM	291 µM	291 µM	0.009 µM	0.6 µM	146 µM	146 µM				36 µM	36 µM	0.61			more than 7	in the nanomolar range
CC[P+](CC)(CC)[Au-][S]CC(=O)OC [Compound 22, (Methyl Mercaptoacetatato)(triethylphosphine) Gold(I)]		0.6 µM	19 µM	76 µM	305 µM	305 µM		0.02 µM	76 µM	76 µM	38 µM	152 µM		76 µM	76 µM	1.75				in the nanomolar range
CC[P+](CC)(CC)[Au-][S]CC(F)(F)F [Compound 23, (2,2,2-Trifluoroethanethiolato)(triethylphosphine) Gold(I)]	0.6 µM	1 µM	37 µM and 74 µM	149 µM	149 µM	149 µM	0.009 µM	0.1 µM	149 µM	149 µM	37 µM	149 µM		74 µM	74 µM	2.08				in the nanomolar range
Fc1ccc([PH+](c2ccc(F)cc2)c2ccc(F)cc2)cc1.[Cl][Au] [Compound 29, (Tris(4-fluorophenyl)phosphine)gold Chloride]	2 µM and 4 µM	4 µM	29 µM and 58 µM	233 µM	>467 µM				>467 µM		>467 µM			>467 µM		>4.04				

Source: PMC7941214 (Journal of medicinal chemistry, 2019)
